Experimental data reported in ChEMBL document CHEMBL3352778, “HDX reveals unique fragment ligands for the vitamin D receptor” (Bioorg Med Chem Lett, 2014).
The source made the active and inactive calls. The calls are words filed in the database; no cut-off is given here.

What was measured:
Homo sapiens = organism: Homo sapiens; assay: Agonist activity at human full length Flag-tagged RXR/His-tagged VDR assessed as ability to recruit coactivator DRIP205 up to 500 uM by Alphascreen assay
Procedure, shortened: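 AlphaScreen proximity assay of the RXR–VDR complex run in agonist mode, i.e. without any added VDR agonist. Read-out is the proximity signal produced when coactivator peptide DRIP205 is recruited to the VDR–RXR complex. Fragments were tested at concentrations up to 500 µM.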

[1] = Antagonist activity at human full length Flag-tagged RXR/His-tagged VDR by Alphascreen assay
Procedure, shortened: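 Antagonist-mode AlphaScreen assay: a non-secosteroidal VDR agonist was added to form the VDR/RXR/DRIP205 complex. Fragments were then added at 10 doses spanning 0.025–500 µM. Dissociation of the complex was quantified as loss of proximity signal on a multilabel reader, and dose–response curves were fitted.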

In the case of `O=C(O)/C=C(/c1ccccc1)c1cccs1`, the Activity (Homo sapiens) is reported as “inactive” and the IC50 [1] is reported as 16.7 µM.
With `Oc1csc2ccccc12` the Activity (Homo sapiens) was “inactive” and the IC50 [1] was 6.83 µM.
For `Oc1cnn(-c2ccccc2)c1Cl`, the Activity (Homo sapiens) was “inactive” and the IC50 [1] was 43.2 µM.
With `CCC1CCCCN1CC(=O)c1cccs1` (stereo unspecified) the Activity (Homo sapiens) was “inactive” and the IC50 [1] was 20 µM.
With `O=C(O)C1CSC=C(c2ccccc2)N1` (stereo unspecified) the Activity (Homo sapiens) was “inactive” and the IC50 [1] was 2.77 µM.
For `O=C1CC=C(c2ccccc2)O1`, the Activity (Homo sapiens) was “inactive” and the IC50 [1] was 440 µM.
In the case of `Cn1c(=O)c2nc(-c3cccc(O)c3O)nnc2n(C)c1=O`, the Activity (Homo sapiens) is reported as “inactive” and the IC50 [1] is reported as 0.194 µM.
For `O=C1CCCC=C(Cl)N1c1ccccc1`, the Activity (Homo sapiens) was “inactive” and the IC50 [1] was 6.98 µM.
For `Nc1ccc2c(c1)N=C(O)CN2`, the Activity (Homo sapiens) was “inactive” and the IC50 [1] was 5.37 µM.
In the case of `Oc1cc(-c2ccc(Cl)cc2)no1`, the Activity (Homo sapiens) is reported as “inactive” and the IC50 [1] is reported as 67.1 µM.
In the case of `Oc1coc(-c2ccccc2)c1`, the Activity (Homo sapiens) is reported as “inactive” and the IC50 [1] is reported as 14.2 µM.
With `CCn1c(O)cc(C)cc1=O` the Activity (Homo sapiens) was “inactive” and the IC50 [1] was 1.01 µM.
In the case of `OC(c1ccc(-c2cccs2)cc1)(C(F)(F)F)C(F)(F)F`, the Activity (Homo sapiens) is reported as “inactive” and the IC50 [1] is reported as 1.3 µM.
